Results collected from several papers.
Each line is one published result; the experiments were not run side by side.
Target: Dual specificity protein kinase CLK2 (CLK2, Homo sapiens, UniProt P49760)

`CC(C)(C)c1nc2c(s1)c1nc(N)ncc1c1ccc(NS(=O)(=O)c3c(F)cccc3F)c(F)c12` gave a remaining activity of 90% (enzyme activity, inhibitor, radiometric; 1 µM).
`Cc1ccc(NC(=O)c2ccc(C)c(C(F)(F)F)c2)cc1C#Cc1nn(C2CCC(O)CC2)c2ncnc(N)c12` (centres unmarked) gave a remaining signal of 47% (cell-free assay; 10 µM).
`CCN1CCC2(CC1)NC(=O)c1c(c3ccc(Cl)c(Cl)c3n1C)C2C#N` (racemic) gave a ΔTm of 1.4 °C (thermal stability, DSF; 10 µM).
`O=C(NCc1ncc(C(F)(F)F)cc1Cl)c1ccc2c(c1)C1(CCS(=O)(=O)CC1)[C@H](C1CC1)N2S(=O)(=O)c1ccc(F)cc1` has a remaining binding of 100% (cell-free assay, competition with immobilised ligand; 1 µM).
With `Cn1c2c(Cl)c(Cl)ccc2c2cc(N)[nH]c(=O)c21` the ΔTm was 1.3 °C (thermal stability, DSF; 10 µM).
`Nc1ncnc2occ(-c3ccc(NC(=O)Nc4cc(C(F)(F)F)ccc4F)cc3)c12` has a remaining signal of 23% (cell-free assay, inhibitor; 20 µM).
The remaining activity of `COc1cc(Nc2cnc(C#N)c(O[C@H](C)CN(C)C)n2)ncc1-c1cnn(C)c1` is reported as 95% (enzyme activity, inhibitor, radiometric; 1 µM).
`CCN(CC)c1ccc(C2=NNC(=O)CC2C)cc1[N+](=O)[O-]` (centres unmarked) has a remaining activity of 96% (enzyme activity, inhibitor; 10 µM).
With `COc1cc2ncnc(Nc3ccc(Oc4ccccc4)cc3C)c2cc1OC` the inhibition was 0% (enzyme activity, inhibitor; 1 µM).
`Cn1cncc1C1=CN(c2ncnc3[nH]cnc23)CCS1` gave an inhibition of 97.8% (enzyme activity, inhibitor, radiometric; 2 µM).
For `COc1cc(-c2cn(C3CCc4c(F)cccc4N(CC(F)(F)F)C3=O)nn2)ccc1-n1cnc(C)c1` (centres unmarked), the remaining binding was 100% (cell-free assay, competition with immobilised ligand; 1 µM).
For `Cn1cnc(Br)c1C1=CN(c2ncnc3[nH]cnc23)CCS1`, the inhibition was 97.2% (enzyme activity, inhibitor, radiometric; 2 µM).
`CC(=O)Nc1c(C(C)=O)c(=O)n(C)c2nc(-c3ccc(Cl)cc3Cl)c(-c3ccc(Cl)cc3)cc12` gave a remaining binding of 100% (cell-free assay, competition with immobilised ligand; 1 µM).
`CN(C)C1CCN(CC#Cc2nn(C3CCCC3)c3nc(NCc4ccccc4)ncc23)C1` (centres unmarked) gave an inhibition of 8% (enzyme activity, inhibitor, FRET; 0.1 µM).
`Cn1c2c(c3ccc(Cl)c(Cl)c31)C(C#N)C1(CCCCC1)NC2=O` (racemic) gave a ΔTm of 2.1 °C (thermal stability, DSF; 10 µM).
With `c1ccc(CNc2nc(N3CCOc4ccccc43)nc3c2CCCC3)cc1` the inhibition was -5.9% (target engagement in cells, inhibitor, chemoproteomics; 20 mM).
For `CCC1(CC)NC(=O)c2c(c3ccc(Cl)c(Cl)c3n2C)C1C#N` (centres unmarked), the ΔTm was 1.3 °C (thermal stability, DSF; 10 µM).
With `O=C1Nc2ccc(Cl)cc2C1=Cc1cc(Cl)c(O)c(Cl)c1` the remaining signal was 95.5% (cell-free assay; 0.5 µM).
With `Cn1c2c(c3ccc(Cl)c(Cl)c31)C(C#N)C1(CCN(C(=O)OC(C)(C)C)CC1)NC2=O` (racemic) the ΔTm was -0.3 °C (thermal stability, DSF; 10 µM).
With `FC(F)c1nc2ccccc2n1-c1nc(N2CCOCC2)nc(N2CCOCC2)n1` the remaining activity was 85% (enzyme activity, inhibitor; 10 µM).
The remaining binding of `CCOCCn1cc(C(=O)Nc2ccc(-n3nc(-c4cccnc4)cc3C(F)(F)F)cn2)ccc1=O` is reported as 86% (cell-free assay, competition with immobilised ligand; 1 µM).
For `Cc1cnc(NC2CCOCC2)nc1-n1cnc(C(=O)NC(CN)c2cc(F)cc(Cl)c2)c1` (centres unmarked), the remaining activity was 78% (enzyme activity, inhibitor, radiometric; 1 µM).
For `CCCOc1ccc([C@@H]2[C@@H](C(=O)O)[C@H](c3ccc4c(c3)OCO4)CN2CC(=O)Nc2c(CC)cccc2CC)cc1`, the remaining binding was 100% (cell-free assay, competition with immobilised ligand; 1 µM).
The remaining signal of `CS(=O)(=O)CCNCc1ccc(-c2ccc3ncnc(Nc4ccc(OCc5cccc(F)c5)c(Cl)c4)c3c2)o1` is reported as 95.1% (cell-free assay; 0.5 µM).
`Oc1cccc(-c2nc(N3CCOCC3)c3oc4ncccc4c3n2)c1` has a remaining activity of 25% (enzyme activity, inhibitor; 10 µM).
`FC(F)(F)Oc1cccc(-c2cnc3ccc(-c4ccncc4)nn23)c1` has an activity vs control of 0.675% (enzyme activity, inhibitor, radiometric; 1 µM).
`CN([C@@H]1CCc2c(CC(=O)O)c3cc(S(C)(=O)=O)ccc3n2C1)S(=O)(=O)c1ccc(F)cc1` gave a remaining binding of 100% (cell-free assay, competition with immobilised ligand; 1 µM).
The activity vs control of `COc1cc(/C=C/C(=O)CC(=O)/C=C/c2ccc(O)c(OC)c2)ccc1O` is reported as 48% (enzyme activity, inhibitor; 1 µM).
The remaining binding of `COc1ccc2cc(OCC3(C(=O)O)CN(C(=O)c4ccc(F)cc4)C3)ccc2c1` is reported as 100% (cell-free assay, competition with immobilised ligand; 1 µM).
For `O=C(CSc1nc2nccnc2c(=O)n1CCc1ccccc1)Nc1nccs1`, the inhibition was 15% (enzyme activity, inhibitor; 10 µM).
`N#CCCc1ccc2c(c1)-c1[nH]c3ccc([N+](=O)[O-])cc3c1CC(=O)N2` gave a remaining signal of 104% (cell-free assay; 0.5 µM).
For `O=C(Nc1cnn(-c2csc(C(=O)NC3COC3)c2)c1)Nc1c(F)cccc1Cl`, the remaining activity was 109% (enzyme activity, inhibitor; 5 µM).
`COc1ccc2c(O[C@@H]3C[C@H]4C(=O)N[C@]5(C(=O)O)CC5/C=C\CCCCC[C@H](NC(=O)OC5CCCC5)C(=O)N4C3)cc(-c3csc(NC(=O)C(C)C)n3)nc2c1C` (some centres unmarked) has a remaining binding of 100% (cell-free assay, competition with immobilised ligand; 1 µM).
`Nc1nc(Nc2ccc(S(N)(=O)=O)cc2)sc1C(=O)c1ccccc1[N+](=O)[O-]` gave an inhibition of 60 to 66% (enzyme activity, inhibitor; 0.1 µM).
`O=C1NC(=O)c2cc(Nc3ccc(F)cc3)c(Nc3ccc(F)cc3)cc21` has a remaining signal of 88.1% (cell-free assay; 0.5 µM).
